According to ChEMBL document CHEMBL1141409, “Structures, biogenesis, and biological activities of pyrano[4,3-c]isochromen-4-one derivatives from the Fungus Phellinus igniarius” (J Nat Prod, 2007):

Key:
[1] = Cytotoxicity against human […] cells; format: cell-based
[2] = system: HCT-8; experiment: Cytotoxicity against human HCT8 cells; format: cell-based
[3] = system: Liver microsomes; experiment: Antioxidant activity assessed as inhibition of rat liver microsomal lipid peroxidation; format: functional, Microsome
[4] = system: A549; experiment: Cytotoxicity against human A549 cells; format: cell-based
[5] = biological target: T1, Tyrosine-protein phosphatase non-receptor type 1 (Homo sapiens, UniProt P18031); experiment: Inhibition of human PTP1B
T1 sequence (P18031 whole entry): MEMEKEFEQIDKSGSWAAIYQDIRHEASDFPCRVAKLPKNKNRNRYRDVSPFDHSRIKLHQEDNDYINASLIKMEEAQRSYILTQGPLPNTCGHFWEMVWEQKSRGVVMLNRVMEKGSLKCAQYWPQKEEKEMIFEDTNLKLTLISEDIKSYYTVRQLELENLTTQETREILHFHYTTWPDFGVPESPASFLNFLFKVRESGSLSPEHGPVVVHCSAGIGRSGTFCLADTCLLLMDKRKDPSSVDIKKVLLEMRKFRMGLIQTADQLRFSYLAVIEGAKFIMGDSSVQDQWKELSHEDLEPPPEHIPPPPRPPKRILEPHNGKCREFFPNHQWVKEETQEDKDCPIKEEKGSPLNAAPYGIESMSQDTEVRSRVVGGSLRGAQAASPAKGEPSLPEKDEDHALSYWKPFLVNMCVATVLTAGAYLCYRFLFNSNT
Outline: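 Recombinant GST-tagged human PTP1B, purified from bacterial pellets on a GST bead column. Substrate 3 mM p-NPP in HEPES buffer, pH 7.0. Compounds dissolved in DMSO, 10% DMSO final in all reactions. First screened at 10 µM for 10 min at 30 °C. Reaction started by adding enzyme and stopped with 1 M NaOH. End-point p-nitrophenol absorbance at 405 nm.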

[6] = Cytotoxicity against human Bel7402 cells; format: cell-based; conditions: Bel-7402

Row | Structure (SMILES) | IC50 [1] | IC50 [2] | IC50 [3] [µM] | IC50 [4] | IC50 [5] [µM] | IC50 [6]
1 | O=C(O)c1cc2oc(=O)c3cc(O)c(O)cc3c2c(=O)o1 [PHELLIGRIDIN J] | 7.2 µM | 8.4 µM | 6.5 | 4.2 µM | > 10 | 9.2 µM
2 | O=c1oc2cc(-c3c(-c4ccc(O)c(O)c4)oc4cc(/C=C/c5ccc(O)c(O)c5)oc(=O)c34)oc(=O)c2c2cc(O)c(O)cc12 [PHELLIGRIDIN H] | > 10 µg/mL | > 10 µg/mL | 4.8 | > 10 µg/mL | – | > 10 µg/mL
3 | CC1=CC(=O)[C@H](c2c(O)cc(/C=C/c3ccc(O)c(O)c3)oc2=O)[C@@H](c2ccc(O)c(O)c2)O1 [DAVALLIALACTONE] | > 10 µg/mL | > 10 µg/mL | 8.2 | > 10 µg/mL | – | > 10 µg/mL
4 | CC[C@@]1(O)C(=O)OCc2c1cc1n(c2=O)Cc2cc3c(CN(C)C)c(O)ccc3nc2-1 [TOPOTECAN] | 1.2 µM | 1.6 µM | – | 3.1 µM | – | 1.4 µM
5 | O=c1oc(/C=C/c2ccc(O)c(O)c2)cc(O)c1-c1cc(O)c(O)cc1/C=C/c1cc2oc(=O)c3cc(O)c(O)cc3c2c(=O)o1 [PHELLIGRIDIN I] | > 10 µg/mL | > 10 µg/mL | 3.7 | > 10 µg/mL | 3 | > 10 µg/mL
